Data taken from ChEMBL document CHEMBL1148341, “Selective inhibition of Trypanosoma brucei 6-phosphogluconate dehydrogenase by high-energy intermediate and transition-state analogues” (J Med Chem, 2004).

How the values were obtained:
Trypanosoma brucei = assay: In vitro antiparasitic activity was determined against Trypanosoma brucei; type: functional, organism-based
Trypanosoma cruzi = assay: In vitro antiparasitic activity was determined against Trypanosoma cruzi; type: functional, organism-based
How it was run: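 L-6 rat myoblasts (2000 cells/well, RPMI 1640, 10% FBS, 2 mM L-glutamine) infected after 24 h with 5000 T. cruzi Tulahuen C2C4 LacZ trypomastigotes plus serial drug dilutions; 4 days at 37 °C, 5% CO2. MIC read microscopically; for IC50, CPRG/Nonidet added, colour read at 540 nm after 2–4 h, IC50 from sigmoidal curve.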

Plasmodium falciparum = assay: In vitro antiparasitic activity against Plasmodium falciparum; type: functional, organism-based
Leishmania donovani = assay: In vitro antiparasitic activity was determined against Leishmania donovani; type: functional, organism-based
How it was run: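 Mouse peritoneal macrophages in RPMI 1640 with 10% heat-inactivated FBS, infected after 24 h with L. donovani amastigotes (3:1 amastigotes to macrophages); free amastigotes removed at 4 h. Next day, drug dilutions added; 96 h at 37 °C, 5% CO2. Slides methanol-fixed and Giemsa-stained; infected vs noninfected macrophages counted microscopically as % of control; IC50 by linear regression.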

L6 [1] = assay: In vitro cytotoxic activity was determined against L6 cells; type: functional, cell-based, Rattus norvegicus
L6 [2] = assay: In vitro cytotoxic activity against L6 cells; type: functional, cell-based; conditions: Rattus norvegicus
[3] = target: 6-phosphogluconate dehydrogenase (Trypanosoma brucei) (UniProt P31072); assay: Inhibition constant against 6-phosphogluconate dehydrogenase of Trypanosoma brucei expressed in Escherichia coli; NI denotes no inhibition
Chain of 6-phosphogluconate dehydrogenase (Trypanosoma brucei) (P31072 whole entry, looked up): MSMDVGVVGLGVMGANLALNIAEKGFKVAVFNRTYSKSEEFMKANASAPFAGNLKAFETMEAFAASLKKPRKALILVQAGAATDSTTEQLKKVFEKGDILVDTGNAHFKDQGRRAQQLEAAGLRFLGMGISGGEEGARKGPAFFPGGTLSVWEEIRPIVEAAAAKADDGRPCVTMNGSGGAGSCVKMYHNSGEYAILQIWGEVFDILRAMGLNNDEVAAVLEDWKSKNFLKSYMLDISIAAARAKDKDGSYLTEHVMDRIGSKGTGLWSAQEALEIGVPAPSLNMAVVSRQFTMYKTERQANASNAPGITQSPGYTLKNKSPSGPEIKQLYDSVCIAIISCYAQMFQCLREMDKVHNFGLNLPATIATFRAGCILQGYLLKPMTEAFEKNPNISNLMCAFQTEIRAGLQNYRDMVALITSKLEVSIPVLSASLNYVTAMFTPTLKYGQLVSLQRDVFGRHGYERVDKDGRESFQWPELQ

[4] = target: 6-phosphogluconate dehydrogenase (Ovis aries) (UniProt P00349); assay: Inhibition constant against 6-phosphogluconate dehydrogenase of sheep liver; NI denotes no inhibition
Chain of 6-phosphogluconate dehydrogenase (Ovis aries) (P00349 whole entry, looked up): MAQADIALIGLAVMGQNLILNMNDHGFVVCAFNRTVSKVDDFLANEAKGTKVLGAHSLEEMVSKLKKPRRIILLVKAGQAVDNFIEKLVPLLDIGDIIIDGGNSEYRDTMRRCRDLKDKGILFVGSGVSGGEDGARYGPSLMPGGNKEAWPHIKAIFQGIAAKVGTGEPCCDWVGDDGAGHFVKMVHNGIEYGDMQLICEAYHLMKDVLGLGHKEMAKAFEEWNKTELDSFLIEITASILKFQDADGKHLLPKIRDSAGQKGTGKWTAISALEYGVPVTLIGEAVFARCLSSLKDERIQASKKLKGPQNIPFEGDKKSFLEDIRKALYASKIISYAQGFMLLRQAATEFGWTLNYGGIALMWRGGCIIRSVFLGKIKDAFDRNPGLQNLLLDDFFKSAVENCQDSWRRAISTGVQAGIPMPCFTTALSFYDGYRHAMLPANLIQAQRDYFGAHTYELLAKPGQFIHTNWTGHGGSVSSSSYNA

| SMILES | IC50 (Trypanosoma brucei) [µM] | IC50 (Trypanosoma cruzi) [µM] | IC50 (Plasmodium falciparum) [µM] | IC50 (Leishmania donovani) [µM] | IC50 (L6 [1]) | IC50 (L6 [2]) [µM] | Ki [3] | Ki [4] |
| --- | --- | --- | --- | --- | --- | --- | --- | --- |
| CC(=O)O[C@H](COP(=O)(OCc1ccccc1)OCc1ccccc1)[C@@H](OC(C)=O)C(=O)N(OCc1ccccc1)C(C)=O | 49 | > 143 | > 80 | > 48 | – | – | – | – |
| O=C1OC[C@@H](OC2CCCO2)[C@H]1OC1CCCO1 (stereo partly drawn) | 113 | > 315 | 78 | > 105 | – | – | – | – |
| O=C1OC[C@@H](O)[C@H]1O | – | – | – | – | Not Active | – | – | – |
| CC1(C)OC[C@H](CSCC(=O)OCc2ccccc2)O1 | > 304 | 215 | > 169 | > 101 | – | – | – | – |
| O=C(NO)[C@H](OC1CCCO1)[C@@H](CCO)OC1CCCO1 (stereo partly drawn) | 61 | > 282 | ~157 | > 94 | – | – | – | – |
| CC(=O)O[C@H](COP(=O)(O)O)[C@@H](OC(C)=O)C(=O)NO | 229 | > 285 | > 159 | – | – | > 285 | – | – |
| O=C(NOCc1ccccc1)[C@H](O)[C@H](O)COP(=O)(OCc1ccccc1)OCc1ccccc1 | 130 | > 179 | > 100 | 33 | – | – | – | – |
| O=C(C[S+]([O-])C[C@H](O)COP(=O)(OCc1ccccc1)OCc1ccccc1)OCc1ccccc1 (stereo partly drawn) | 82 | > 169 | > 94 | > 56 | – | – | Not Active | Not Active |
| CC1(C)O[C@H](COP(=O)(O)O)[C@H](C(N)=O)O1 | 212 | 131 | > 196 | – | – | > 220 | – | – |
| O=C(NO)[C@H](O)[C@H](O)COP(=O)(O)O | > 389 | > 389 | > 216 | > 130 | – | 269 | – | – |
| CC(=O)O[C@H](COP(=O)(OCc1ccccc1)OCc1ccccc1)[C@@H](OC(C)=O)C(=O)NOCc1ccccc1 | 60 | > 154 | > 85 | > 17 | – | – | Not Active | Not Active |
| O=C(C[S+]([O-])C[C@@H](COP(=O)(OCc1ccccc1)OCc1ccccc1)OC1CCCO1)OCc1ccccc1 (stereo partly drawn) | 73 | 82 | 7 | – | – | 91 | Not Active | Not Active |
| CC(=O)O[C@H](COP(=O)(O)O)C[S+]([O-])CC(=O)O (stereo partly drawn) | 113 | > 296 | > 164 | > 99 | Not Active | – | – | – |
| O=C(O)C[S+]([O-])C[C@H](O)COP(=O)(O)O (stereo partly drawn) | 244 | > 343 | > 191 | – | – | 343 | – | – |
| O=C(NO)[C@H](O)[C@H](O)CO | 116 | 290 | 18 | > 199 | – | – | – | – |
| CC1(C)O[C@H](COP(=O)(OCc2ccccc2)OCc2ccccc2)[C@H](C(=O)NOCc2ccccc2)O1 | 126 | > 166 | > 92 | > 55 | – | – | – | – |
| CC1(C)O[C@H](CO)[C@H](C(=O)NOCc2ccccc2)O1 | 3.5 | > 32 | 53 | 30 | – | 37 | – | – |
| CC(=O)O[C@H](COP(=O)(OCc1ccccc1)OCc1ccccc1)CSCC(=O)OCc1ccccc1 | 137 | > 161 | 62 | 28 | – | – | – | – |
| NC(=O)[C@H](O)[C@H](O)COP(=O)(O)O | 277 | > 418 | > 232 | > 139 | – | > 418 | – | – |
| CC1(C)O[C@H](COP(=O)(O)O)[C@H](C(=O)NO)O1 | > 332 | > 332 | > 184 | > 111 | – | > 332 | – | – |
| O=C(CSC[C@H](O)CO)OCc1ccccc1 | 75 | 212 | > 195 | > 117 | – | – | – | – |
| CC(=O)O[C@H](COP(=O)(OCc1ccccc1)OCc1ccccc1)C[S+]([O-])CC(=O)OCc1ccccc1 (stereo partly drawn) | 36 | > 157 | 18 | 27 | – | 60 | Not Active | Not Active |
| CC1(C)O[C@@H]2COC(=O)[C@@H]2O1 | 262 | > 569 | > 316 | > 190 | Not Active | – | – | – |
| O=C(CSC[C@H](O)COP(=O)(OCc1ccccc1)OCc1ccccc1)OCc1ccccc1 | 47 | 124 | 65 | 23 | – | – | – | – |
